Active and inactive are the calls of the source. The rule behind the calls is not given here.
These molecules were tested against Bifunctional purine biosynthesis protein ATIC (Homo sapiens, UniProt P31939) (assay: Inhibition of human AICAR Tfase).
Outline: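 Human ATIC transformylase activity assay run per the cited earlier method. IC50 measured in a mix of 25 nM ATIC, 50 μM AICAR substrate and 8.5 μM 10-formyltetrahydrofolate cofactor, the cofactor made in-house by a modified literature route. Inhibition mode was also examined with 0.1 mg/mL saponin present.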

Question: `COc1ccc(C(=O)O[C@H]2CC[C@@]3(C)[C@@H]4CC[C@H]5[C@]6(O)C[C@H](O)[C@@]7(O)[C@@H](CN8C[C@@H](C)CC[C@H]8[C@@]7(C)O)[C@]6(O)C[C@@]53O[C@]24O)cc1OC` [VERATRIDINE] was tested. Which IC50 did it give?
Answer: 231 µM

Question: How did the IC50 turn out when `O=S(=O)(O)c1ccc(/N=N/c2ccc(/N=N/c3ccc(O)c4cccc(S(=O)(=O)O)c34)cc2)cc1` was run?
Answer: 11.6 µM

Question: `Cc1ccc(S(=O)(=O)Nc2cc([N+](=O)[O-])c3scnc3c2)cc1` was tested. Which IC50 did it give?
Answer: 36.1 µM

Question: Which Activity does the source give for `C[C@H](CCC(=O)O)[C@H]1CC[C@H]2[C@@H]3CC[C@@H]4C[C@@H](O)CC[C@]4(C)[C@H]3C[C@H](O)[C@]12C` here?
Answer: inactive

Question: Which IC50 does the source give for `O=S(=O)(O)c1cc(/N=[N+](\[O-])c2cc(S(=O)(=O)O)c3ccccc3c2)cc2ccccc12` here?
Answer: 7.8 µM

Question: `CC1=NN(c2ccc(S(=O)(=O)O)cc2)C(=O)C1/N=N/c1ccc(S(=O)(=O)Nc2ccccc2)c(C)c1` (stereo not given) was tested. Which IC50 did it give?
Answer: 11.6 µM

Question: Which Activity does the source give for `CC1CCC2N(C1)CC1C3(O)CC45OC6(O)C(O)CCC4(C)C6CCC5C3(O)CC(O)C13C(C)(O)C23O` (stereo not given) here?
Answer: inactive

Question: For `CN1CCN(c2ccc3[nH]c(-c4ccc5[nH]c(-c6ccc(O)cc6)nc5c4)nc3c2)CC1`, which Activity is on record?
Answer: inactive

Question: Which IC50 does the source give for `Cc1ccc(OS(=O)(=O)c2ccc(/N=N/c3c(C)[nH]n(-c4ccc(Cl)cc4S(=O)(=O)O)c3=O)cc2)cc1` here?
Answer: 3.3 µM

Question: For `CC(=O)Nc1ccc(S(=O)(=O)Nc2cnc3ccccc3n2)cc1`, which IC50 is on record?
Answer: 54.7 µM

Question: `CC(C)[C@H](C)/C=C/[C@@H](C)[C@H]1CC[C@H]2C3=CC=C4C[C@@H](O)CC[C@]4(C)[C@H]3CC[C@]12C` was tested. Which Activity did it give?
Answer: inactive

Question: `NS(=O)(=O)c1cccc2cc(/N=N/c3cccc4c(S(=O)(=O)O)cccc34)ccc12` was tested. Which IC50 did it give?
Answer: 0.6 µM

Question: What about the Ki of the same molecule?
Answer: 0.154 µM

Question: How did the IC50 turn out when `Cc1ccc2nc(-c3ccc(NC(=O)c4ccc(N)cc4)c(S(=O)(=O)O)c3)sc2c1` was run?
Answer: 16.9 µM

Question: With `C[C@]12CC[C@H]3[C@@H](CCC4=CC(=O)CC[C@@]43C)[C@@H]1CC[C@@H]2C(=O)COS(=O)(=O)c1ccc(Br)cc1` as the molecule, how does the IC50 read?
Answer: 13.9 µM

Question: Which IC50 does the source give for `CC1=NN(c2cc(Cl)c(S(=O)(=O)O)cc2Cl)C(=O)C1/N=N/c1ccc(S(=O)(=O)O)cc1` (stereo not given) here?
Answer: 20.1 µM

Question: With `Nc1cccc2cc(S(=O)(=O)Nc3ccc(C(=O)O)cc3)ccc12` as the molecule, how does the IC50 read?
Answer: 4.1 µM

Question: For `Cc1cc(N)ccc1/N=N/c1cc(S(=O)(=O)O)c2cccc(S(=O)(=O)O)c2c1`, which IC50 is on record?
Answer: 7.6 µM

Question: `Cc1ccc(S(=O)(=O)N/N=C2/C=C3CC[C@H]4[C@@H]5CC[C@H]([C@H](C)CCCC(C)C)[C@@]5(C)CC[C@@H]4[C@@]3(C)CC2)cc1` was tested. Which IC50 did it give?
Answer: 9.6 µM

Question: How did the Activity turn out when `CC(C)(O)/C=C/C(=O)[C@](C)(O)[C@H]1[C@H](O)C[C@@]2(C)[C@@H]3CC=C4[C@@H](C=C(O)C(=O)C4(C)C)[C@]3(C)C(=O)C[C@]12C` was run?
Answer: inactive

Question: With `O=C(O)c1cc(C(=O)C(=O)c2cc(C(=O)O)c(O)c3ccccc23)c2ccccc2c1O` as the molecule, how does the IC50 read?
Answer: 8.8 µM

Question: How did the IC50 turn out when `O=C(O)C1=C/C(=C/C(c2ccccc2)c2cc(C(=O)O)c(O)c3ccccc23)c2ccccc2C1=O` (stereo not given) was run?
Answer: 204 µM

Question: How did the Activity turn out when `CC(CC(=O)O)[C@H]1CC[C@@]2(C)[C@@H]3C(=O)C[C@H]4C(C)(C)[C@@H](O)CC[C@]4(C)[C@H]3C(=O)C[C@]12C` (single isomer, unassigned) was run?
Answer: inactive

Question: For `C[C@]12CC[C@H]3[C@@H](CCC4=CC(=O)CC[C@@H]43)[C@@H]1CCC2OC1(O)C(=O)c2ccccc2C1=O` (stereo not given in full), which Activity is on record?
Answer: inactive

Question: Which Activity does the source give for `C[C@@H]1O[C@@H](O[C@H]2C[C@@H](O)[C@]3(CO)[C@H]4[C@H](O)C[C@]5(C)[C@@H](C6=CC(=O)OC6)CC[C@]5(O)[C@@H]4CC[C@]3(O)C2)[C@H](O)[C@H](O)[C@H]1O` here?
Answer: inactive

— ChEMBL document CHEMBL1149296, “Virtual screening of human 5-aminoimidazole-4-carboxamide ribonucleotide transformylase against the NCI diversity set by use of AutoDock to identify novel nonfolate inhibitors” (J Med Chem, 2004)
